ChEMBL document CHEMBL1139681, “Discovery of orally active butyrolactam 11beta-HSD1 inhibitors” (Bioorg Med Chem Lett, 2006)

Key:
[1] = biological target: T1, 11-beta-hydroxysteroid dehydrogenase type 2 (Homo sapiens, UniProt P80365); assay: Inhibition of human 11beta-HSD2
T1 sequence (P80365 whole entry): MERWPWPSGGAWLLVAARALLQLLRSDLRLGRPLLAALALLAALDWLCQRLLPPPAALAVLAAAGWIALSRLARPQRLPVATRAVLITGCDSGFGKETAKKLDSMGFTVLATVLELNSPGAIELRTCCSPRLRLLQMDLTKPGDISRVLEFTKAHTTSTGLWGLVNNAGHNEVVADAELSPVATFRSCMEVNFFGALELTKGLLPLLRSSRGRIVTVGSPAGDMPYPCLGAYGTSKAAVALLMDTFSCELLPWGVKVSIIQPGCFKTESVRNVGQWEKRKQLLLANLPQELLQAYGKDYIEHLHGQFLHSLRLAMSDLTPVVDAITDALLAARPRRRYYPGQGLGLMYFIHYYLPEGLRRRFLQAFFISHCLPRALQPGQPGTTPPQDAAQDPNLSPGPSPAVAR

[2] = biological target: T2, 11-beta-hydroxysteroid dehydrogenase 1 (Homo sapiens, UniProt P28845); assay: Inhibition of human 11beta-HSD1
[3] = biological target: T3, 11-beta-hydroxysteroid dehydrogenase type 2 (Mus musculus, UniProt P51661); assay: Inhibition of mouse 11beta-HSD2
T3 sequence (P51661 whole entry): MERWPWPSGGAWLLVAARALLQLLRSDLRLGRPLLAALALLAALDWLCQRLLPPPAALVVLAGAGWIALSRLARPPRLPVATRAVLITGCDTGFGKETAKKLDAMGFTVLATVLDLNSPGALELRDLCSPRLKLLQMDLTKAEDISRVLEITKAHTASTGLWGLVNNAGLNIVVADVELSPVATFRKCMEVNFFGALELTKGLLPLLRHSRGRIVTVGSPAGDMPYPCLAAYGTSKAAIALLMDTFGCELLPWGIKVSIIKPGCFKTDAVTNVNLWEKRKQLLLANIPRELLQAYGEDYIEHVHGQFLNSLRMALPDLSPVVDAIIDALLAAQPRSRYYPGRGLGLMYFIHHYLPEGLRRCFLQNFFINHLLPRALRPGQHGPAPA

[4] = biological target: T2, 11-beta-hydroxysteroid dehydrogenase 1; assay: Inhibition of human 11beta-HSD1 expressed in HEK293 cells; assay type: cell-based
[5] = biological target: 11-beta-hydroxysteroid dehydrogenase 1 (Mus musculus, UniProt P50172); assay: Inhibition of mouse 11beta-HSD1
[6] = biological target: 11-beta-hydroxysteroid dehydrogenase 1 (Mus musculus) (UniProt P50172); assay: Inhibition of DIO mouse liver 11beta-HSD1at 30 mg/kg, po after 16 hrs; assay type: organism-based; set-up: dose 30 mg/kg; conditions: at 30 mg/kg
Procedure, shortened: (§1)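 DIO mice given a single 30 mpk dose; 11β-HSD1 inhibition in liver and fat measured ex vivo at 1, 7 and 16 h post-dose.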

[7] = biological target: 11-beta-hydroxysteroid dehydrogenase 1 (Mus musculus) (UniProt P50172); assay: Inhibition of DIO mouse epididymal fat pad 11beta-HSD1 at 30 mg/kg, po after 16 hrs; assay type: organism-based; set-up: dose 30 mg/kg; procedure, shortened: as §1
[8] = biological target: 11-beta-hydroxysteroid dehydrogenase 1 (Mus musculus) (UniProt P50172); assay: Inhibition of DIO mouse epididymal fat pad 11beta-HSD1 at 30 mg/kg, po after 1 hr; assay type: organism-based; set-up: dose 30 mg/kg; procedure, shortened: as §1
[9] = biological target: 11-beta-hydroxysteroid dehydrogenase 1 (Mus musculus) (UniProt P50172); assay: Inhibition of DIO mouse liver 11beta-HSD1at 30 mg/kg, po after 7 hrs; assay type: organism-based; set-up: dose 30 mg/kg; conditions: at 30 mg/kg; procedure, shortened: as §1
[10] = biological target: 11-beta-hydroxysteroid dehydrogenase 1 (Mus musculus) (UniProt P50172); assay: Inhibition of DIO mouse epididymal fat pad 11beta-HSD1 at 30 mg/kg, po after 7 hrs; assay type: organism-based; set-up: dose 30 mg/kg; procedure, shortened: as §1
[11] = biological target: 11-beta-hydroxysteroid dehydrogenase 1 (Mus musculus) (UniProt P50172); assay: Inhibition of DIO mouse liver 11beta-HSD1at 30 mg/kg, po after 1 hr; assay type: organism-based; set-up: dose 30 mg/kg; conditions: at 30 mg/kg; procedure, shortened: as §1
[12] = system: Mus musculus; assay: Effect on body weight in DIO C57BL/6J mouse at 5 mg/kg, po; assay type: functional
Procedure, shortened: (§2)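 Male C57BL/6J mice (5–6 weeks at purchase) made obese on high-fat diet, group-housed, 12 h light/dark cycle. Conditioned to oral gavage beforehand; assigned to groups of equal mean body weight. Dosed po bid (08:00, 15:00) in 1% Tween 80 in water, 4 ml/kg, for 14 days; lean and high-fat vehicle controls. Plasma analytes measured after 4 h fast; Dunnett's test.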

[13] = system: Mus musculus; assay: Lowering of plasma insulin level in DIO C57BL/6J mouse at 5 mg/kg, po after 4 hr fasting; assay type: functional; procedure, shortened: as §2
[14] = system: Mus musculus; assay: Lowering of plasma glucose level in DIO C57BL/6J mouse at 5 mg/kg, po after 4 hr fasting; assay type: functional; procedure, shortened: as §2
[15] = system: Mus musculus; assay: Effect on plasma triglyceride level in DIO C57BL/6J mouse at 5 mg/kg, po after 4hrs fasting; assay type: functional; procedure, shortened: as §2
[16] = Stability in mouse liver microsomes after 30 min; assay type: ADME, Microsome; conditions: for remaining at 0.5 h: liver microsomes, read-out: Stability
Procedure, shortened: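 Percent parent remaining after a 30-min incubation with mouse liver microsomes.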

[17] = Half life in mouse at 5 mg/kg, iv and 10 mg/kg, po; assay type: ADME, organism-based; conditions: in vivo
Procedure, shortened: (§3)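 Mouse PK; parameters derived from iv dosing at 5 mg/kg and oral (po) dosing at 10 mg/kg.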

[18] = system: Mus musculus; assay: Lowering of plasma glucose level in DIO C57BL/6J mouse at 30 mg/kg, po after 4 hr fasting; assay type: functional; procedure, shortened: as §2
[19] = Plasma clearance in mouse at 5 mg/kg, iv and 10 mg/kg, po; assay type: ADME, organism-based; procedure, shortened: as §3
[20] = system: Mus musculus; assay: Lowering of plasma insulin level in DIO C57BL/6J mouse at 30 mg/kg, po after 4hrs fasting; assay type: functional; procedure, shortened: as §2
[21] = system: Mus musculus; assay: Effect on plasma triglyceride level in DIO C57BL/6J mouse at 30 mg/kg, po after 4 hr fasting; assay type: functional; procedure, shortened: as §2
[22] = Bioavailability in mouse at 5 mg/kg, iv and 10 mg/kg, po; assay type: ADME, organism-based; conditions: in vivo; procedure, shortened: as §3
[23] = system: Mus musculus; assay: Effect on body weight in DIO C57BL/6J mouse at 30 mg/kg, po; assay type: functional; procedure, shortened: as §2

T2 sequence (P28845 whole entry): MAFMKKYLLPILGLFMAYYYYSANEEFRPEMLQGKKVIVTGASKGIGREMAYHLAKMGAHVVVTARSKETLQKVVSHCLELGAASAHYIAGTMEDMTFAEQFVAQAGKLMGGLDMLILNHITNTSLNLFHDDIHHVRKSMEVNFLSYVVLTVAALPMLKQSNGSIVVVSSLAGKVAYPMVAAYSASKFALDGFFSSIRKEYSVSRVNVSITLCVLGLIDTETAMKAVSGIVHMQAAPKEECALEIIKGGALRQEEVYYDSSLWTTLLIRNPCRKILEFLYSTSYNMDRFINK
Chain of 11-beta-hydroxysteroid dehydrogenase 1 (Mus musculus) (P50172 whole entry, looked up): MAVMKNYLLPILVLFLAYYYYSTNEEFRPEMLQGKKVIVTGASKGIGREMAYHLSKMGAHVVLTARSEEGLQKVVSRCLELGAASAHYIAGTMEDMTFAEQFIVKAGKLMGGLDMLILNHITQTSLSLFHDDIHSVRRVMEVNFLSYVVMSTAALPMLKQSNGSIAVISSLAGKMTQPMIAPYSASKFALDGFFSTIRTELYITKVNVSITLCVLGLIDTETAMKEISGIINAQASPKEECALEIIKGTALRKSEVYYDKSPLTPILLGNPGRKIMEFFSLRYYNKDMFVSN
Chain of 11-beta-hydroxysteroid dehydrogenase 1 (Mus musculus, UniProt P50172) (P50172 whole entry): as the sequence (P50172 whole entry, looked up) above

| Compound | IC50 [1] | IC50 [2] | IC50 [3] | IC50 [4] | IC50 [5] | remaining at 0.5 h [16] | also measured |
| --- | --- | --- | --- | --- | --- | --- | --- |
| O=C1C(Cc2ccccc2)CCN1C1CCCCC1 (centres undefined) | > 10000 nM | 107 nM | – | – | – | – | – |
| CCOC(=O)[C@H]1[C@@H]2CCC(N3CC(COc4ccc(C#N)cn4)C(C)(C)C3=O)CC[C@@H]21 (some centres undefined) | > 30000 nM | – | > 100000 nM | 518 nM | – | – | Ki [5]: 260 nM; Ki [2]: 50 nM |
| CC1(C)C(=O)N([C@H]2C3CCCC2C[C@@H](C(N)=O)C3)CC1COc1ccc(C#N)cn1 (stereo in doubt; 31) [listing 1 of 2 here] | – | – | – | – | – | – | inhibition [6]: 14%; inhibition [7]: 17%; inhibition [8]: 68%; inhibition [9]: 33%; inhibition [10]: 30%; inhibition [11]: 73% |
| CC1(C)C(=O)N([C@H]2C3CC4CC2C[C@](C(N)=O)(C4)C3)CC1COc1ccc(-n2cncn2)cc1 (some centres undefined) | 1600 nM | 41 nM | 8000 nM | 43 nM | 32 nM | – | – |
| CN(CCOc1ccc(CC2SC(=O)NC2=O)cc1)c1ccccn1 (centres undefined) [ROSIGLITAZONE] | – | – | – | – | – | – | Activity [12]: 41.6 g; Activity [13]: 0.97 ng/mL; Activity [14]: 143.4 mg/dL; Activity [15]: 50.8 mg/dL |
| O=C1C(Cc2ccccc2)CCN1C1C2CC3CC(C2)CC1C3 (centres undefined) | > 10000 nM | 64 nM | – | – | – | – | – |
| CC1(C)C(=O)N(C23CCC(C(N)=O)(CC2)CC3)CC1COc1ccc(C#N)cn1 (centres undefined) | – | – | 100000 nM | – | 10 nM | 91% | – |
| CC1(C)C(=O)N(C2CCCN(C(N)=O)CC2)CC1COc1ccc(C#N)cn1 (centres undefined) | – | – | – | – | – | – | Ki [5]: 250 nM; Ki [2]: 190 nM |
| CC1(C)C(=O)N([C@H]2C3CC4CC2C[C@](C(N)=O)(C4)C3)CC1COc1ccc(C#N)cn1 (some centres undefined) | – | – | 10000 nM | – | 2 nM | 97% | half-life [17]: 1.3 h; Activity [18]: 164.7 mg/dL; inhibition [6]: 67%; inhibition [7]: 46%; clearance [19]: 33.3 mL/min/kg; inhibition [9]: 94%; Activity [20]: 1.31 ng/mL; Activity [21]: 33.3 mg/dL; inhibition [10]: 71%; bioavailability [22]: 76.6%; Activity [23]: 40.7 g; inhibition [11]: 99% |
| CC1(C)C(=O)N([C@H]2C3CC4CC2C[C@](C(=N)N)(C4)C3)CC1COc1ccc(C(F)(F)F)cn1 (some centres undefined) | – | – | > 100000 nM | – | 110 nM | 100% | – |
| CC1(C)C(=O)N([C@H]2C3CC4CC2C[C@](C(=N)NO)(C4)C3)CC1COc1ccc(C(F)(F)F)cn1 (some centres undefined) | – | – | 60000 nM | – | 14 nM | 67% | – |
| CC#C[C@]1(O)CC[C@H]2[C@@H]3CCC4=CC(=O)CCC4=C3[C@@H](c3ccc(N(C)C)cc3)C[C@@]21C [MIFEPRISTONE] | – | – | – | – | – | – | Activity [18]: 147.5 mg/dL; Activity [20]: 1.5 ng/mL; Activity [21]: 43.2 mg/dL; Activity [23]: 39.5 g |
| N#Cc1ccc(OCC2CC(=O)N(C3CCCCCC3)C2)nc1 (centres undefined) | – | – | – | – | 10000 nM | – | – |

Further lines, with some results ahead:

| IC50 [1] | IC50 [2] | IC50 [3] | IC50 [4] | IC50 [5] | remaining at 0.5 h [16] | Compound | also measured |
| --- | --- | --- | --- | --- | --- | --- | --- |
| > 30000 nM | 35 nM | – | – | – | – | NC(=O)[C@]12CC3CC(C1)[C@@H](N1CCC(Cc4ccccc4)C1=O)C(C3)C2 (some centres undefined) | – |
| > 10000 nM | 832 nM | – | – | – | – | O=C1C(Cc2ccccc2)CCN1[C@H]1C2CC3CC1C[C@](O)(C3)C2 (some centres undefined) | – |
| 630 nM | 310 nM | 1600 nM | 230 nM | 430 nM | – | CC1(C)C(=O)N([C@H]2C3CC4CC2C[C@](c2nnn[nH]2)(C4)C3)CC1COc1ccc(C(F)(F)F)cn1 (some centres undefined) | – |
| > 100000 nM | – | > 100000 nM | 510 nM | – | 12% | CC1(C)C(=O)N([C@H]2C3CCCC2C[C@H](C(N)=O)C3)CC1COc1ccc(C#N)cn1 (some centres undefined) | Ki [5]: 17 nM; Ki [2]: 29 nM |
| 15000 nM | 7 nM | > 50000 nM | 39 nM | 3 nM | – | CC1(C)C(=O)N([C@H]2C3CCCC2C[C@@H](C(N)=O)C3)CC1COc1ccc(C#N)cn1 (stereo in doubt; 31) [listing 2 of 2 here] | half-life [17]: 1.3 h; Stability ([16]; microsomes, 0.5 h): 88%; clearance [19]: 23.3 mL/min/kg; bioavailability [22]: 63.9% |
| 1800 nM | 76 nM | 14000 nM | 28 nM | 41 nM | 28% | CC1(C)C(=O)N([C@H]2C3CC4CC2C[C@](C(N)=O)(C4)C3)CC1COc1ccc(-n2ccnc2)cc1 (some centres undefined) | – |
| 22000 nM | 5 nM | 100000 nM | 46 nM | 9 nM | 92% | CC1(C)C(=O)N([C@H]2C3CCCC2C[C@@H](C(N)=O)C3)CC1COc1ccc(C#N)cn1 (stereo in doubt; 32) | – |
| – | – | 100000 nM | – | 62 nM | – | CC1(C)C(=O)N(C2CCCCCC2)CC1COc1ccc(C#N)cn1 (centres undefined) | – |
| – | – | – | – | 75 nM | – | C[C@H]1C(=O)N(C2CCCCCC2)C[C@@H]1COc1ccc(C#N)cn1 | – |
